From ChEMBL document CHEMBL4177588, “Synthesis, biological evaluation, and metabolic stability of chlorogenic acid derivatives possessing thiazole as potent inhibitors of α-MSH-stimulated melanogenesis” (Bioorg Med Chem Lett, 2017)

What was measured:
[1] = Half-life in human liver S9 fraction at 1 uM pretreated for 5 mins followed by NADPH/UDPGA/ PAPS addition by Q-TOF LC-MS/MS analysis; type: ADME, subcellular
Procedure, shortened: (§1)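 Human liver S9 fraction (1 mg/mL) in 50 mM Tris buffer, pH 7.5, fortified with NADPH (1 mM), UDPGA and PAPS to support oxidative, glucuronidation and sulfation pathways. Parent loss and metabolites were analysed by Q-TOF LC-MS/MS.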

[2] = Drug metabolism in human liver S9 fraction assessed as SULT-mediated compound sulfation by measuring M1 formation at 1 uM pretreated for 5 mins followed by NADPH/UDPGA/ PAPS addition by Q-TOF LC-MS/MS analysis; type: ADME, subcellular; conditions: s9, 1 µM; procedure, shortened: as §1
[3] = Drug metabolism in human liver microsomes assessed as compound oxidation at 1 uM measured after 5 mins in absence of NADPH by Q-TOF LC-MS/MS analysis; type: ADME, microsome
[4] = Drug metabolism in human liver S9 fraction assessed as UGT-mediated compound glucuronidation by measuring M2 formation at 1 uM pretreated for 5 mins followed by NADPH/UDPGA/ PAPS addition by Q-TOF LC-MS/MS analysis; type: ADME, subcellular; conditions: s9, 1 µM; procedure, shortened: as §1
B16 = assay: Inhibition of alpha-MSH stimulated melanogenesis in mouse B16 cells; type: functional, cell-based
[5] = Drug metabolism in human liver S9 fraction assessed as UGT-mediated compound glucuronidation by measuring M4 formation at 1 uM pretreated for 5 mins followed by NADPH/UDPGA/ PAPS addition by Q-TOF LC-MS/MS analysis; type: ADME, subcellular; conditions: s9, 1 µM; procedure, shortened: as §1
[6] = Drug metabolism in human liver S9 fraction assessed as compound oxidation by measuring (4-Benzo[1,3]dioxol-5-yl-1-oxo-thiazol-2-yl)-(4-trifluoromethyl-benzyl)-amine formation at 1 uM pretreated for 5 mins followed by NADPH/UDPGA/ PAPS addition by Q-TOF LC-MS/MS analysis; type: ADME, subcellular; conditions: s9, 1 µM; procedure, shortened: as §1
[7] = Drug metabolism in human liver S9 fraction assessed as SULT-mediated compound sulfation by measuring M3 formation at 1 uM pretreated for 5 mins followed by NADPH/UDPGA/ PAPS addition by Q-TOF LC-MS/MS analysis; type: ADME, subcellular; conditions: s9, 1 µM; procedure, shortened: as §1
[8] = Drug metabolism in human liver S9 fraction assessed as compound oxidation by measuring 4-[2-(4-Trifluoromethyl-benzylamino)-thiazol-4-yl]-benzene-1,2-diol formation at 1 uM pretreated for 5 mins followed by NADPH/UDPGA/ PAPS addition by Q-TOF LC-MS/MS analysis; type: ADME, subcellular; conditions: s9, 1 µM; procedure, shortened: as §1
[9] = Drug metabolism in human liver S9 fraction treated with 4-(Benzo[d][1,3]dioxol-5-yl)-N-(4-(trifluoromethyl)benzyl)thiazol-2-amine assessed as metabolite formation at 1 uM pretreated for 5 mins followed by NADPH/UDPGA/ PAPS addition by Q-TOF LC-MS/MS analysis; type: ADME, subcellular; conditions: s9, 1 µM; procedure, shortened: as §1

| IC50 (B16) | SMILES | further results |
| --- | --- | --- |
| – | O=C(/C=C/c1ccc(O)c(O)c1)NCc1ccc(C(F)(F)F)cc1 | half-life at 1 µM [1]: 5 min; Drug metabolism [2]: Metabolite_Detected; Drug metabolism [3]: Metabolite_Detected; Drug metabolism [4]: Metabolite_Detected |
| > 50 µM | Oc1ccc(-c2csc(NCc3cccc(Cl)c3)n2)cc1O | – |
| 0.9 µM | FC(F)(F)c1ccc(CNc2nc(-c3ccc4c(c3)OCO4)cs2)cc1 | half-life at 1 µM [1]: 69.3 min; Drug metabolism [5]: Metabolite_Detected; Drug metabolism [6]: Metabolite_Detected; Drug metabolism [7]: Metabolite_Detected; Drug metabolism [8]: Metabolite_Detected |
| 32.7 µM | Oc1ccc(-c2csc(NCc3ccc(C(F)(F)F)cc3)n2)cc1O | Drug metabolism [9]: Metabolite_Detected |
| 11.1 µM | c1ccc(CNc2nc(-c3ccc4c(c3)OCO4)cs2)cc1 | – |
| 2 µM | Oc1ccc(-c2csc(NCc3ccccc3Cl)n2)cc1O | – |
| 13.2 µM | Clc1cccc(CNc2nc(-c3ccc4c(c3)OCO4)cs2)c1 | – |
| 1.8 µM | Oc1ccc(-c2csc(NCc3cccc(C(F)(F)F)c3)n2)cc1O | – |
| 15.3 µM | FC(F)(F)c1cccc(CNc2nc(-c3ccc4c(c3)OCO4)cs2)c1 | – |
| 37.9 µM | Clc1ccc(CNc2nc(-c3ccc4c(c3)OCO4)cs2)cc1 | – |
| 11.5 µM | Oc1ccc(-c2csc(NCc3ccc(Cl)cc3)n2)cc1O | – |
| – | [O-][s+]1cc(-c2ccc3c(c2)OCO3)nc1NCc1ccc(C(F)(F)F)cc1 (stereo not given) | Drug metabolism [9]: Metabolite_Detected |
| 12.4 µM | Clc1ccccc1CNc1nc(-c2ccc3c(c2)OCO3)cs1 | – |
| 2.6 µM | Oc1ccc(-c2csc(NCc3ccccc3C(F)(F)F)n2)cc1O | – |
| 9.6 µM | FC(F)(F)c1ccccc1CNc1nc(-c2ccc3c(c2)OCO3)cs1 | – |
| 2.1 µM | Oc1ccc(-c2csc(NCc3ccccc3)n2)cc1O | – |
